Data taken from BindingDB's records for doi:10.1016/j.ejmech.2016.07.006 (Csir-Indian Institute of Integrative Medicine, 2016).
pIC50: −log10 of the molar value.

Legend:
[1] = target: T1, Phosphatidylinositol 4,5-bisphosphate 3-kinase catalytic subunit delta isoform (Homo sapiens, UniProt O00329); assay: Inhibition of PI3Kdelta (unknown origin) using diC8 PIP2 as substrate after 120 mins by ADP-glo assay
T1 sequence (O00329 whole entry): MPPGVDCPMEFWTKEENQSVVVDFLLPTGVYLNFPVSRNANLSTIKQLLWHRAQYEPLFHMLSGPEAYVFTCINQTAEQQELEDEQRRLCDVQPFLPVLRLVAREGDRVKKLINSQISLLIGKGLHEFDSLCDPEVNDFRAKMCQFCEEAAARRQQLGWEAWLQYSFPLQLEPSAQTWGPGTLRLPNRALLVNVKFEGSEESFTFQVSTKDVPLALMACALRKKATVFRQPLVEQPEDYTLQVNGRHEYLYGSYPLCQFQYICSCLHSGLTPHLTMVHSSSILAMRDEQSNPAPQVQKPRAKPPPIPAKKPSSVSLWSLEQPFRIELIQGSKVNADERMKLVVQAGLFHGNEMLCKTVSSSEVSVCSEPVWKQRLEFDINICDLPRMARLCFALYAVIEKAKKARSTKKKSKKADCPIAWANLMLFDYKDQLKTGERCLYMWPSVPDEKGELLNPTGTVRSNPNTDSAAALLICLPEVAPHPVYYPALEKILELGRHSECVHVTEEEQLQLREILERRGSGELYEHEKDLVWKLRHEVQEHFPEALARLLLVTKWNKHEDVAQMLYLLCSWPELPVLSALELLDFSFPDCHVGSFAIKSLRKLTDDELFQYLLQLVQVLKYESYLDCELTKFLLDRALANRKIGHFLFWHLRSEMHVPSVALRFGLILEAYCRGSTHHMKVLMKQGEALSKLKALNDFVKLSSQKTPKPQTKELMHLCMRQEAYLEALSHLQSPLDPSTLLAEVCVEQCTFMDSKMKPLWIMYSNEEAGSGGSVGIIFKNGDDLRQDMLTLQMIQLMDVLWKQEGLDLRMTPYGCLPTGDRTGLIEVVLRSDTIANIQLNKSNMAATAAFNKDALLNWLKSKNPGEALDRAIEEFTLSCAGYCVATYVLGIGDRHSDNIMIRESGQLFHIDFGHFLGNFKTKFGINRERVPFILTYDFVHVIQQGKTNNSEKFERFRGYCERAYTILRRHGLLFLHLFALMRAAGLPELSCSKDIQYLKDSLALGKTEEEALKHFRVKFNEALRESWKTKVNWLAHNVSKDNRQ
Outline: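 Delta isoform reacted 120 min in glycine-NaOH pH 8.5 buffer (50 mM KCl, 2.5 mM MgCl2, 1 mM DTT, 0.05% CHAPS) with 0.01 mM ATP and 0.05 mM diC8 PIP2; ADP formed detected by ADP-Glo (40 min) plus detection buffer (40 min) luminescence. Dundee profiling centre.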

[2] = target: Phosphatidylinositol 4,5-bisphosphate 3-kinase catalytic subunit beta isoform (Homo sapiens, UniProt P42338); assay: Inhibition of PI3Kbeta (unknown origin) using diC8 PIP2 as substrate after 60 mins by ADP-glo assay
[3] = target: Phosphatidylinositol 4,5-bisphosphate 3-kinase catalytic subunit alpha isoform (Homo sapiens, UniProt P42336); assay: Inhibition of PI3Kalpha (unknown origin) using diC8 PIP2 as substrate after 80 mins by ADP-glo assay
Chain of Phosphatidylinositol 4,5-bisphosphate 3-kinase catalytic subunit alpha isoform (P42336 whole entry, canonical isoform): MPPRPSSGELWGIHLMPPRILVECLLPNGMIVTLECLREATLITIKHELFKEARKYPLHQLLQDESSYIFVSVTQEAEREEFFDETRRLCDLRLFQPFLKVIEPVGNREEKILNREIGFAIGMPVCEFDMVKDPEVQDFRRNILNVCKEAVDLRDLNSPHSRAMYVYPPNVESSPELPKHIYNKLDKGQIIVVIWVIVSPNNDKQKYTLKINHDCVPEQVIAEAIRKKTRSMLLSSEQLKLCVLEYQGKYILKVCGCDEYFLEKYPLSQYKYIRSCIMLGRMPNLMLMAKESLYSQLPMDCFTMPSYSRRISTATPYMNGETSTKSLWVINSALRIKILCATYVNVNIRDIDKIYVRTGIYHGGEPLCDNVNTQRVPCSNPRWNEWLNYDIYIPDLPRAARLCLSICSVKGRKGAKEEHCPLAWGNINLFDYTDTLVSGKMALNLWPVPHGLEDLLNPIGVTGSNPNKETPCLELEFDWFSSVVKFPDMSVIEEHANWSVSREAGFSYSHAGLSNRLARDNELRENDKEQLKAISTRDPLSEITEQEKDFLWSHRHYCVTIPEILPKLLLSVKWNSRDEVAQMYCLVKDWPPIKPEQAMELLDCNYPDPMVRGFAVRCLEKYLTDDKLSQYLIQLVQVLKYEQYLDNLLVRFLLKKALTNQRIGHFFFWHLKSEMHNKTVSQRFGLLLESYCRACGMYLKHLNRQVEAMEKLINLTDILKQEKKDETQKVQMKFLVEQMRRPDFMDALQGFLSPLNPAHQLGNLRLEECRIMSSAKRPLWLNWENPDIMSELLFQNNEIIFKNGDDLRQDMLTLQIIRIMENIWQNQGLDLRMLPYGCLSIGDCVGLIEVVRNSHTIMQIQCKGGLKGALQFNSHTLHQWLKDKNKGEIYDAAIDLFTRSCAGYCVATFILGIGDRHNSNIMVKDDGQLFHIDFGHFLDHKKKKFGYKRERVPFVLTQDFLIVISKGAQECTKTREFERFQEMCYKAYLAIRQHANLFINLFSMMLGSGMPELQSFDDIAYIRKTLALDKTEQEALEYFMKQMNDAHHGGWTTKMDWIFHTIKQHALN

Chain of Phosphatidylinositol 4,5-bisphosphate 3-kinase catalytic subunit beta isoform (P42338 whole entry, canonical isoform): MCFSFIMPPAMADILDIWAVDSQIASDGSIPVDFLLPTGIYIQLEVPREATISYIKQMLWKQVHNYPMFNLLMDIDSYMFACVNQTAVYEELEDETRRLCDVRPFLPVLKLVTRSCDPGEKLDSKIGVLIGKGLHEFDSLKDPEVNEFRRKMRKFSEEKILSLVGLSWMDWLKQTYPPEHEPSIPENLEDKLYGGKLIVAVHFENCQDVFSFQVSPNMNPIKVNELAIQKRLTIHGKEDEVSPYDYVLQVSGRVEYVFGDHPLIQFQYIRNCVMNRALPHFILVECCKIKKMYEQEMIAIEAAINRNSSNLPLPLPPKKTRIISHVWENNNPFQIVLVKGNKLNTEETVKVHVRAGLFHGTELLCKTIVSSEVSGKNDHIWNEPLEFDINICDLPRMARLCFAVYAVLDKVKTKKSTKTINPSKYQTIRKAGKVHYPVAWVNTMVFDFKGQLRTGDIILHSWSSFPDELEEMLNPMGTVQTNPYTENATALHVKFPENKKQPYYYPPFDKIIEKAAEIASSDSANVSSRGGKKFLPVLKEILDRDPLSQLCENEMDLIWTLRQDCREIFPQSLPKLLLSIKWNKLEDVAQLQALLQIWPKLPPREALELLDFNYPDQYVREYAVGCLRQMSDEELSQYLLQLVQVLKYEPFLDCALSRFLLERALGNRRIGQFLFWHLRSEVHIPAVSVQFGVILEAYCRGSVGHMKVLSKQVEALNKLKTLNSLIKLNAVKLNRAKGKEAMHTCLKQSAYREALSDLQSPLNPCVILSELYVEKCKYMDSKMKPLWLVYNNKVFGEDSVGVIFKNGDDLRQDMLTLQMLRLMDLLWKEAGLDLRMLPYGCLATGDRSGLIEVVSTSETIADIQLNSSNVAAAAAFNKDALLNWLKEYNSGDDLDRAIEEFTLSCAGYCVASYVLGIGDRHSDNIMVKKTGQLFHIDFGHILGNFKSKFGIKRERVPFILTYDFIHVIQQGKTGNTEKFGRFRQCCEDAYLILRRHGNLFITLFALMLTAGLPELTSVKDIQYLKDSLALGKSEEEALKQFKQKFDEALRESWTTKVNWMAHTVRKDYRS

SMILES	pIC50 [1]	pIC50 [2]	pIC50 [3]
N#CCc1ccc(Nc2ncnc3ccc(-c4ccc5c(c4)OCO5)cc23)cc1	< 5.00	< 5.00	–
N#CCc1ccc(Nc2ncnc3ccc(-c4cncc5ccccc45)cc23)cc1	–	< 4.70	–
CC(=O)c1ccc(-c2ccc3ncnc(Nc4ccc(CC#N)cc4)c3c2)cc1	< 5.00	< 5.00	–
C=Cc1ccc(-c2ccc3ncnc(Nc4ccc(CC#N)cc4)c3c2)cc1	< 5.00	< 5.00	< 5.00
N#CCc1ccc(Nc2ncnc3ccc(-c4ccncc4)cc23)cc1	< 5.00	< 5.00	–

The remaining lines, values ahead:

pIC50 [1]	pIC50 [2]	pIC50 [3]	SMILES
< 5.00	< 5.00	–	N#CCc1ccc(Nc2ncnc3ccc(-c4ccc5c(c4)OCCO5)cc23)cc1
< 5.00	< 5.00	–	N#CCc1ccc(Nc2ncnc3ccc(-c4cccc([N+](=O)[O-])c4)cc23)cc1
< 5.00	< 5.00	–	N#CCc1ccc(Nc2ncnc3ccc(-c4ccc5[nH]ccc5c4)cc23)cc1
